Source: PMC11439923 (Scientific Reports, 2024)

Legend:
[1] = system: HNSCC cell lines (FaDu, Cal-27, and Ca9-22); assay: Cell viability assay; type: cell-based, human; settings: Cal-27 and FaDu; 1 µM single agent; 48 and 72 h; MTT
Summary of the method: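 Seeded 8 × 10^3 cells/well in 10% FBS medium: MEM for Ca9-22; high-glucose DMEM for FaDu, Cal-27, HaCaT; DMEM/F12 for HK-2. Grown 24 h at 37 °C, 5% CO2, then dosed 24, 48 or 72 h: derivatives 0.001–20 µM, parent glycoside and platinum reference 0.01–50 µM. MTT 0.5 mg/ml 4 h, formazan dissolved in DMSO, A570. IC50 by nonlinear regression. Triplicate, ≥3 independent experiments.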

FaDu spheroids = assay: Three-dimensional culture, spheroid live/dead staining; type: cell-based, human; settings: 50 µM cisplatin, 72 h
Summary of the method: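 FaDu seeded 500 cells/well in U-bottom ultralow-attachment plates, spheroids formed over 72 h at 37 °C, 5% CO2. Spheroids exposed 72 h to a concentration series of test compound or platinum reference. Stained 1 h with Hoechst 33342 (live) and ethidium homodimer-1 (dead), imaged by high-content system. Read-out: Hoechst/EthD-1 mean fluorescence intensity ratio. One-way ANOVA with Tukey's test.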

healthy mice = settings: cited from earlier work
CTSD mRNA = assay: Quantitative RT-PCR of CTSD; type: cell-based, human; settings: 36 h, ECDD-S18 0.1, 1, 2 µM, bafilomycin A1 0.1 µM, vs DMSO
[2] = system: E-cadherin mRNA and protein; assay: E-cadherin expression; type: cell-based, human; settings: Cal-27 and FaDu; 36 h; ECDD-S18 0.1, 1, 2 µM, bafilomycin A1 0.1 µM
cathepsin D (CTSD) = assay: Western blot of cathepsin D; type: cell-based, human; settings: 36 h, ECDD-S18 0.1, 1, 2 µM, bafilomycin A1 0.1 µM, vs DMSO
Summary of the method: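 Cal-27 or FaDu seeded 5 × 10^5 cells per 60 mm dish for 24 h, treated 36 h with test compound (0.1, 1, 2 µM), 0.1 µM bafilomycin A1 or DMSO. RIPA lysates run on SDS-PAGE, transferred to PVDF, blocked in 5% milk 1 h. Probed overnight at 4 °C for pro/mature cathepsin D, N-cadherin, GAPDH; HRP secondary, ECL on film. Densitometry normalised to GAPDH, fold change versus untreated.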

V-ATPase activity = assay: LysoTracker Red staining; type: cell-based, human; settings: Cal-27 and FaDu; 0.1 µM; 24 h
Summary of the method: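 Cal-27 and FaDu plated 8 × 10^3 cells/well in black 96-well plates for 24 h. Treated 24 h with test compound (0.1, 1, 2 µM) or 0.1 µM bafilomycin A1. LysoTracker 2 h, immediate fixation in 4% paraformaldehyde 20 min, DAPI 30 min at room temperature. Lysosomal fluorescence intensity quantified by high-content imaging.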

| SMILES | cell viability [1] | Live/dead cell ratio (Hoechst 33342 to EthD-1) (FaDu spheroids) | WBC and RBC levels (healthy mice) | body weight loss (healthy mice) | mRNA expression of CTSD (CTSD mRNA; Cal-27) | mRNA expression of CTSD (CTSD mRNA; FaDu) | expression of E-cadherin mRNA and protein [2] | protein expression of mature CTSD (cathepsin D (CTSD); Cal-27) | protein expression of mature CTSD (cathepsin D (CTSD); FaDu) | LysoTracker red fluorescence intensity relative to DMSO control (V-ATPase activity) |
| --- | --- | --- | --- | --- | --- | --- | --- | --- | --- | --- |
| N.N.[Cl][Pt][Cl] [Cisplatin] | slight suppression | significantly reduced | marked decrease | 30–40% |  |  |  |  |  |  |
| CO/C1=C\C(C)=C\[C@@H](C)[C@@H](O)[C@@H](C)C/C(C)=C/C=C/[C@H](OC)[C@@H]([C@@H](C)[C@@H](O)[C@H](C)[C@@]2(O)C[C@@H](O)[C@H](C)[C@@H](C(C)C)O2)OC1=O [bafilomycin A1] |  |  |  |  | significantly decreased | significantly decreased | no effect | downregulated | downregulated | significantly decreased |
